One series addresses T1, IRAK4 (Homo sapiens, UniProt Q9NWZ3).
T1 sequence (Q9NWZ3 1-460): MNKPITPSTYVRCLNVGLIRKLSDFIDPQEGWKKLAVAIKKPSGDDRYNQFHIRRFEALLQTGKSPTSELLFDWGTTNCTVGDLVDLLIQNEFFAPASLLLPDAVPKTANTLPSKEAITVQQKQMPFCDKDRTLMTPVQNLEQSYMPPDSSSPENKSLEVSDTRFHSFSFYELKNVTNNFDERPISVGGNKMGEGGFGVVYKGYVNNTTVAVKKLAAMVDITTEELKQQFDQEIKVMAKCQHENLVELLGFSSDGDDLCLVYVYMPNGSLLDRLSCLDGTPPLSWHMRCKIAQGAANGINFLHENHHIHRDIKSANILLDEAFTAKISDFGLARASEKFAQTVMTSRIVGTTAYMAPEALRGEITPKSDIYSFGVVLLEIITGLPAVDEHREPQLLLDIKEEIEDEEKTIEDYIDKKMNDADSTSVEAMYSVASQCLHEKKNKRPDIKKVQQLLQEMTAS
In words: Potency of takinib analogues against IRAK4. The series is classed as biochemical.

For the next series, the target named is MAP4K5 (Homo sapiens, UniProt Q9Y4K4). The series is described as follows: Dose–response of top 10 kinase hits. The format is biochemical. The note with it: read-out: IC50 MAP4K5, n = 2.
Chain of MAP4K5 (Q9Y4K4 whole entry): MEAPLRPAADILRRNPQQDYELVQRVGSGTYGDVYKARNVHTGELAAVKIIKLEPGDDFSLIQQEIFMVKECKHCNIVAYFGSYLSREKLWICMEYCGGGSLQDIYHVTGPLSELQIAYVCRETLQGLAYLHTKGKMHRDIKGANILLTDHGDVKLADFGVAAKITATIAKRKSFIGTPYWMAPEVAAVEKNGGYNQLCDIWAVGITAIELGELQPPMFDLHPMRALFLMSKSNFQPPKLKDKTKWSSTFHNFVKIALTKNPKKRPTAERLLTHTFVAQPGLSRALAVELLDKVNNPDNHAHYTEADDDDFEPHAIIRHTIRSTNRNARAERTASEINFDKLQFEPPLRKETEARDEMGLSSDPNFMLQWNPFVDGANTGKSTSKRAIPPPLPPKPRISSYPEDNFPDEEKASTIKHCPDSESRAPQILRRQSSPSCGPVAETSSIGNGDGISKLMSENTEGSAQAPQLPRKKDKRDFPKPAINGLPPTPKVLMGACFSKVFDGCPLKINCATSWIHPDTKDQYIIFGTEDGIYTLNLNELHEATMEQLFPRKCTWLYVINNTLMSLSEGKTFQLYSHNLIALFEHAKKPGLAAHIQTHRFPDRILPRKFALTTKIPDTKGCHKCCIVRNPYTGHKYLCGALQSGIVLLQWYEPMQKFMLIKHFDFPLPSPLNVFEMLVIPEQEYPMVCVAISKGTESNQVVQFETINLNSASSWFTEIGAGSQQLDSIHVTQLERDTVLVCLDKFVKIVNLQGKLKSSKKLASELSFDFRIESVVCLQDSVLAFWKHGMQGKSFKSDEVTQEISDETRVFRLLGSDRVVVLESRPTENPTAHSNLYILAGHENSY
Another series has as its target T2, GCK (Homo sapiens, UniProt Q12851).
T2 sequence (Q12851 1-820): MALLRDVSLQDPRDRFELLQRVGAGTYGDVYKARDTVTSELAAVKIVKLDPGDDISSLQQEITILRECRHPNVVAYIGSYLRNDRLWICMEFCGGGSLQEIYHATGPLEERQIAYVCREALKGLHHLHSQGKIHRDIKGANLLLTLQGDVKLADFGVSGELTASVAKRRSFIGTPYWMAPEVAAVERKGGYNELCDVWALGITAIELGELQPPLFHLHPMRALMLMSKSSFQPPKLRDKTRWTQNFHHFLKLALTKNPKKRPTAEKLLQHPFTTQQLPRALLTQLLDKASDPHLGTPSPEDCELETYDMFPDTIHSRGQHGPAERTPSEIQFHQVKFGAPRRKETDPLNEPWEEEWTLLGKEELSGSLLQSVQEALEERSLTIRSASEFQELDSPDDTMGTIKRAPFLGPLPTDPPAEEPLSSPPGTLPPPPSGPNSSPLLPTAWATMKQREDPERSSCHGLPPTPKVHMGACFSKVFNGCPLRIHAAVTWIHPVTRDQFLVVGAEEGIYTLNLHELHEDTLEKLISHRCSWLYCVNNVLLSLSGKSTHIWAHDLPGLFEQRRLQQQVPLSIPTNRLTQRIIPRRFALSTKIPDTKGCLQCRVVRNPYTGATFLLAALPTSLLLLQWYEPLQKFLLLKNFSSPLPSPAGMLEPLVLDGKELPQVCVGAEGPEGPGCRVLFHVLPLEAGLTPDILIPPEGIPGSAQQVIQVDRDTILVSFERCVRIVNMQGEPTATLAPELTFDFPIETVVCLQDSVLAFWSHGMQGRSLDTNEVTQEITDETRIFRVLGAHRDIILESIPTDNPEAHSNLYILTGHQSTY
In words: Dose–response of top 10 kinase hits. The series is classed as biochemical.

The target in the next series is T3, TAK1 (Homo sapiens, UniProt O43318).
T3 sequence (O43318 with tags, fused parts or gaps limits assumed): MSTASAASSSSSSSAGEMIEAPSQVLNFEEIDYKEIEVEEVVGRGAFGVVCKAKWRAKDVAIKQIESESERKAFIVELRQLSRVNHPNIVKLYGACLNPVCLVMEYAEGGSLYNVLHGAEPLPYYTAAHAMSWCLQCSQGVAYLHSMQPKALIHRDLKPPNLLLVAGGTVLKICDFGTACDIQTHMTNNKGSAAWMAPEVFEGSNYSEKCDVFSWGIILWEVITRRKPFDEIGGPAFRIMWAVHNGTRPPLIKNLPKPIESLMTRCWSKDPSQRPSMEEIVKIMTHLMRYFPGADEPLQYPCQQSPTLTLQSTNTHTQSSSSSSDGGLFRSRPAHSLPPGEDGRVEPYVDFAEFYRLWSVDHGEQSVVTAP
In words: MRC Dundee kinase panel screen at 10 μM. The series is classed as biochemical.

Series [1] relates to IL-1β expression in THP-1 cells. The series is described as follows: Cytokine dose–response curves in THP-1 cells. The series is classed as cell-based, human. The note with it: read-out: IC50 IL-1β expression; LPS-stimulated THP-1, 24 h. In outline: (§1)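 THP-1 cells differentiated with PMA (100 nM) for up to 72 h, then rested 24 h in PMA-free RPMI. Pretreated with test compound (3.2 nM–32 μM) or DMSO vehicle, then stimulated with LPS (10 ng/mL). After 24 h, TNF, IL-6 and IL-1β in supernatant measured by Luminex and expressed as percent of vehicle control; n = 3.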

Series [2] is described as follows: Oral pharmacokinetics in Sprague-Dawley rats. The format is in vivo.
Series [3] has as its system IL-6 expression in THP-1 cells. In words: Cytokine dose–response curves in THP-1 cells. The format is cell-based, human. The note with it: read-out: IC50 IL-6 expression; LPS-stimulated THP-1, 24 h. In outline: as §1
In another series the target is CK1γ2 (Homo sapiens, UniProt P78368). The series is described as follows: MRC Dundee kinase panel screen at 10 μM. The format is biochemical.
Chain of CK1γ2 (P78368 whole entry): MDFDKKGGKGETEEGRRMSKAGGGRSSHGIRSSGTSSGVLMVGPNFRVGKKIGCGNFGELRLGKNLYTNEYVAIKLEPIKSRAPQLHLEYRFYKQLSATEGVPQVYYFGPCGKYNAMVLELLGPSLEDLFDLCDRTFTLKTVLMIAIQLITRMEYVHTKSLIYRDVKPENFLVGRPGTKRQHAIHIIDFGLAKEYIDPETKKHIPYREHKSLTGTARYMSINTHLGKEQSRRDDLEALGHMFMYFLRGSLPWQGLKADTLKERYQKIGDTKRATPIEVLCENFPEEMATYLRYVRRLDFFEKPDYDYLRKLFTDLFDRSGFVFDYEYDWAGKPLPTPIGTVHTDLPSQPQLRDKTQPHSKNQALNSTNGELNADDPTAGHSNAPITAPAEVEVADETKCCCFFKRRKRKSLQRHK

Data on one molecule can be found in PMC9245008 (ACS chemical biology, 2022).

pIC50: −log10 of the molar value. Where only a bound is given, the exact number is not on record here.

As a reminder, the pIC50 is the IC50 on a negative log10 scale, so that one unit is a factor of ten. The term Cmax denotes the maximum level reached in the sampled fluid or tissue. Broadly, the Tmax is the time at which the peak concentration occurs. For orientation: half-life means how long it takes for the measured level to halve. Low values mean rapid decline, high ones slow decline.

`CCCn1c(NC(=O)c2cccc(C(N)=O)c2)nc2ccc(CN3CCCCC3)cc21` [HS-276]: the “IRAK4 inhibition in dose–response experiments” value on IRAK4 (Figure 2d) is given as “minimal IRAK4 inhibition”. The Ratio on IRAK4 (IRAK4 IC50 over TAK1 IC50) worked out at 1000. Also, the negative-log IC50 (pIC50) on IRAK4 (read-out: IRAK4 IC50) is 5.60; on MAP4K5, 6.91; at GCK (read-out: IC50 GCK, dose–response, n = 2) it was 7.48; in series [1] it was 6.63; in series [3], 6.70. Also, the “preference for TAK1 over IRAK4” value at IRAK4 (selectivity) came to 1000 fold. In addition, the “TAK1 more potently inhibited than GCK” value at GCK (from dose–response IC50 values) was determined as 4.1 fold. Besides, the enzymatic activity at TAK1 and on CK1γ2 was less than 15% throughout. Moreover, the “time up to which μM serum levels are shown” value in series [2] (post oral gavage, species not stated) is reported as “up to 8 h”. Moreover, the “time up to which μM plasma concentration is shown” value in series [2] (rat, 50 mg/kg oral gavage) lay in the range of 8 to 12 h. Besides, in series [2] (rat, 50 mg/kg oral gavage, at 12 h), the peak urine concentration was 100 µM. Also, the AUC0-last in series [2] (rat, PO, 50 mg/kg) was determined as 6462 ng·h/mL. Also, the peak concentration (Cmax) in series [2] (rat, PO, 50 mg/kg) came to 1890 ng/mL. In series [2] (rat, PO, 50 mg/kg), the Tmax is 2 h. Besides, the half-life in series [2] (rat, PO, 50 mg/kg) is reported as 5.46 h.
